Source: PubChem BioAssay
This is a sample that favours compounds with a hit; in the whole collection about 5.1% have one here.
STAT3 inh: inhibitors of IL-6 induced STAT3 signaling. U3A cells, IL-6 STAT3-luciferase reporter, luminescence; host cell line lacks STAT1. inhibition, % at 5.5 µM. 190,000 compounds, 0.89% hits. AID 862;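 active means inhibition above the mean inhibition across all screened compounds plus 3 SD, cut at about 44% in these data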;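 further: 0% = DMSO only wells and 100% = 100 µM nifuroxazide control wells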
NF-kB neuron act: raises NF-kB expression in human neuronal cells. NF-kB reporter expression; active compounds read high. fold change at 12.5 µM. 190,000 compounds, 1.6% hits; in the data active means fold change above about 3.3
STAT1 activator: STAT1 signaling activation; activation (% of control), % at 5.5 µM; NIH 3T3 STAT1-luciferase reporter, IFN-gamma, luminescence; 100% = IFN-gamma alone, no compound; 200,000 compounds, 2.6% hits;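 active means activation above the screen-wide mean activation plus 3 SD, cut at about 130% in these data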;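 further: raw ratio to IFN-gamma control signal so 100% means no change and 0% no light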
APP 5'UTR act: APP 5'UTR luciferase reporter activation; AID 1276; 190,000 compounds, 1% hits; SH-SY5Y APP 5'UTR luciferase reporter, luminescence; zero percent = DMSO vehicle wells; activation, % at 2 µM;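 active means activation above a set limit, based on mean plus 3 SD of controls, cut at about 140% in these data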
STAT1 inh: STAT1 signaling inhibition. inhibition, % at 5.5 µM. NIH 3T3 STAT1-luciferase reporter, IFN-gamma, luminescence. 200,000 compounds, 0.35% hits. AID 920;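 active means inhibition above a set limit, the mean inhibition across all tested compounds plus 3 SD, cut at about 34% in these data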;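 further: 0% = IFN-gamma with DMSO and 100% = IFN-gamma with 300 µM nifuroxazide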
STAT3 act: STAT3 signaling activation | 190,000 compounds, 0.91% hits | U3A cells, IL-6 STAT3-luciferase reporter, luminescence; 100% = signal with IL-6 EC80 alone | activation (% of control), % at 5.6 µM;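 active means activation above the screen-wide mean of compound activation plus 3 SD, cut at about 130% in these data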;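 further: 0% = background luminescence of wells with medium and substrate only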
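System – human U3A cells carrying STAT3-luciferase construct · Probe or stimulus – Interleukin-6, 33 ng/mL · Schedule – compound 1 h, then IL-6 6 h at 37 °C · Signal – luminescence from STAT3-driven luciferase reporter · Evaluation – percent of IL-6-only median luminescence · Benchmarks – IL-6-only high control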
Active calls of the source: *; / = not tested or not shown.

SMILES	STAT3 inh	NF-kB neuron act	STAT1 activator	APP 5'UTR act	STAT1 inh	STAT3 act
Cc1nn(CCC#N)c(NC(=O)c2ccc(Cl)cc2Cl)c1P(=O)(Nc1ccc([N+](=O)[O-])cc1)N1CCOCC1 (configuration not stated)	15	1.3	96	-5	4	93
Cc1cc(/C=c2/sc3nc4ccccc4n3c2=O)c(C)n1-c1ccccn1	104*	0.17	23	-60	86*	13
c1ccc2oc(SCc3cn4ccccc4n3)nc2c1	12	3.4*	131*	125	-33	93
C#CCOCCOCCOCCNc1nc(N2CCN(C(=O)[C@H](C(C)C)n3cc(CCO)nn3)CC2)nc(N2CCN(C(=O)[C@H](CCCCN)n3cc(CCCC)nn3)CC2)n1	-4	1.1	101	-5	-1	101
O=C(CC(Nc1ccc(Cl)cc1)C(=O)O)c1ccccc1 (configuration not stated)	27	2.4	147*	209*	-50	80
Cc1[nH]n(-c2cccc(Cl)c2)c(=O)c1C=NCC(C)C	-11	2.8	144*	77	-51	113
Cc1ccc(C)c(NC(=O)C(=O)NCc2ccccn2)c1	14	1.4	92	-5	9	87
C=CCNC(=O)COc1ccc(Br)cc1Cl	12	2.3	132*	39	-35	94
O=C(c1ccccc1)c1cc(-c2ccccc2)on1	38	2	81	184*	20	70
O=C(CSc1nnc(-c2ccc(O)cc2)o1)N1CCOCC1	3	1.6	114	1	-17	103
O=C(CSc1nc(-c2ccc(F)cc2)cs1)N1CCOCC1	21	1.9	129*	31	-30	85
COc1ccc(S(=O)(=O)N2CCCC2)cc1C(C)C	0	1	94	11	5	107
c1coc(-c2nc3c4c5c(sc4ncn3n2)CCCC5)c1	22	0.82	91	3	9	84
N#Cc1ccc(/C=N/NC(=O)CCc2ccc(S(=O)(=O)N3CCOCC3)cc2)cc1	-3	1.1	98	6	3	102
COc1ccc(OCc2cccc(C(=O)Nn3cc([N+](=O)[O-])cn3)c2)cc1	49*	7.4*	21	25	88*	61
O=C(c1cnc(-c2ccc(Cl)cc2)s1)c1ccc(Cl)cc1Cl	4	1.6	104	-6	-5	98
CCN(CC)C(=O)Oc1ccc2ccccc2c1Br	-12	2.4	135*	18	-40	112
CC(=O)Nc1ccc2nc(NC(=O)COc3ccccc3Cl)sc2c1	17	0.96	130*	32	-30	90
O=c1c2ccccc2nnn1COc1cccc(Cl)c1	10	1.4	131*	18	-35	97
COCC(=O)Nc1cc(C(=O)NCCc2ccccc2)ccc1Cl	8	1.8	145*	74	-49	96
CC(=O)OCC(=O)c1c[nH]c2ccccc12	-19	1	95	7	4	117
C=CCN1C(=O)C2C3CC(=O)C(c4ccccc43)C2C1=O (configuration not stated)	9	1.8	106	0	-8	100
O=C(c1ccc(F)cc1)n1ccc(-c2cnc(-c3ccccc3)s2)n1	3	3.6*	136*	92	-39	103
O=c1c(-c2ccccc2)c(O)nc(SCCN2CCOCC2)n1-c1ccccc1	6	1.2	101	-15	-2	96
O=c1[nH]c(N/N=C/c2ccc(O)cc2)nc2ccccc12	12	2.9	144*	134	-49	92
SMILES	STAT3 inh	NF-kB neuron act	STAT1 activator	APP 5'UTR act	STAT1 inh	STAT3 act
O=C(CN1CCCC1)Nc1nnc(-c2cccs2)s1	4	1.6	110	-5	-11	100
CC1CCCC(C)N1CC(C)(C)NS(=O)(=O)c1ccc(Cl)cc1 (configuration not stated)	3	1.1	101	-4	-1	96
Cc1ccc(CNc2nc3ccccc3s2)s1	75*	4.2*	53	182*	51*	40
O=C(COc1ccccc1[N+](=O)[O-])N/N=C/c1cccc(OC(=O)c2ccc3c(c2)OCO3)c1	8	2.5	141*	48	-45	92
CCN(CC)C(=O)c1nn(-c2ccccc2)c2c1C1CCC2(C)C1(C)C (configuration not stated)	2	1.1	100	6	0	98
O=C(NCc1cccnc1)C(=O)Nc1nc2ccccc2s1	-5	1.5	139*	7	-41	105
Cn1ccnc1SCC(=O)Nc1cccc(C(F)(F)F)c1	20	1.5	107	11	-6	88
COc1ccc(NC(=O)CCCc2c[nH]c3ccccc23)cc1OC	-5	1.2	110	-15	-11	102
CC(C)(C)c1nnc(NC(=S)Nc2ccccc2)s1	6	3.6*	140*	92	-41	96
C(=N\Nc1nc(-c2ccccc2)cs1)/c1ccco1	4	5.2*	147*	156*	-51	95
COc1cc(O)cc2occ(-c3ccc(O)cc3)c(=O)c12	/	1.4	104	11	-6	/
Cn1ncc(Cl)c1C(=O)Nc1nc2ccc(Cl)cc2s1	-19	2.4	150*	99	-56	121
CCCCCc1ccc(-c2ccc(/C=C/C(N)=O)cc2)nc1	19	1.3	105	11	-6	86
COc1ccccc1CN1CC(C(=O)NCc2cccnc2)CC1=O (configuration not stated)	14	0.91	95	8	6	90
CCCCCCCC#Cc1ccccc1/C=N/S(=O)c1ccc(C)cc1 (configuration not stated)	-5	0.95	102	-19	-2	102
O=C(Oc1cccc(-c2cnc3ccccc3n2)c1)c1ccco1	16	3.5*	105	122	-5	90
O=C(Nc1cccnc1Cl)c1noc2c1CCc1ccccc1-2	15	2.6	135*	103	-40	94
COc1cc(/C=N/NC(=O)c2ccc(-c3ccccc3)cc2)cc(OC)c1OC	-40	0.98	112	-5	-14	134*
COc1ccccc1-n1cnc2sc(-c3ccccc3)cc2c1=O	-3	1.4	99	5	1	106
C(=N\Nc1ccccn1)/c1ccc2c(c1)OCCO2	31	1	137*	140*	-41	76
Cc1ccc2nc(N/C(=N/S(=O)(=O)c3cccs3)c3ccccc3Cl)sc2c1	17	0.9	99	29	-2	88
CCCC(=O)Nc1ccc(-c2nc3cc(C)ccc3o2)cc1	4	5.1*	136*	190*	-39	99
Cn1c(Oc2ccc(Cl)cc2)c(C=O)c2ccccc21	-35	1.3	86	6	15	141*
O=C(Nc1ccccc1C(=O)NCc1ccccc1)c1ccccc1Br	0	0.78	100	20	0	103
Cc1nc2ccccc2c2oc(C(=O)NCc3ccccn3)cc12	20	0.39	91	-6	8	87
COc1ccc(C(=O)NN(C)c2nc(-c3ccccc3)nnc2C(F)(F)F)cc1	10	1.2	97	-11	4	98
COc1ccc(Nc2oc(-c3ccccc3)nc2C#N)cc1	6	1.8	132*	39	-39	99
